Results: ChEMBL document CHEMBL4680284, “Doxorubicin and Aclarubicin: Shuffling Anthracycline Glycans for Improved Anticancer Agents” (J Med Chem, 2020)
pIC50: −log10 of the molar value. Active and inactive are the calls of the source. The rule behind the calls is not given here.

Assays:
DNA [1] = experiment: Induction of DNA damage in human K562 cells assessed as induction of DNA break formation by measuring H2AX phosphorylation at 10 uM incubated for 2 hrs by Western blot analysis; type: cell-based
Summary of the method: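 K562 cells were given 10 μM drug for 2 h, then washed extensively. They were lysed in SDS sample buffer (2% SDS, 60 mM Tris–HCl pH 6.8) and run on SDS-PAGE. Blots were probed for γH2AX (1:1000), with β-actin (1:10000) as the loading control. The γH2AX signal was quantified relative to actin.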

DNA [2] = experiment: Induction of DNA damage in human K562 cells assessed as induction of DNA break formation by measuring H2AX phosphorylation at 10 uM incubated for 2 hrs by constant-field gel […] method; type: cell-based
Summary of the method: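 K562 cells were exposed to 10 μM drug for 2 h and washed extensively. DNA double-strand breaks were then resolved by constant-field gel electrophoresis and the images quantified. Results are mean ± SD of three independent experiments.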

MEL-JUSO [3] = experiment: Induction of histone eviction in human MEL-JUSO cells assessed as release of photoactivated green fluorescent protein-labeled histone H2A at 10 uM incubated for 2 hrs by time-lapse confocal microscopy; type: functional, cell-based
Summary of the method: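 MelJuSo cells stably expressing PAGFP-H2A were kept in IMDM with 8% FCS and G-418. Nuclear regions were photoactivated and 10 μM drug was added. Time-lapse confocal imaging (63× lens, climate chamber) followed the loss of fluorescence from the activated regions. Values are mean ± SD of 10–20 cells from at least three independent experiments.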

K562 = experiment: Cytotoxicity in human K562 cells assessed as reduction in cell viability incubated for 2 hrs by Cell-titer-blue assay; type: functional, cell-based; settings: K562, 2 h
Summary of the method: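 The drugs were then removed and the cells grown a further 72 h before a CellTiter-Blue viability read. Survival was normalized to the untreated control and background-corrected, with mean ± SD from three experiments. Culture was at 37 °C in 5% CO2. Media with 8% FCS were RPMI-1640 (DU145, HCT116, K562, PC3), IMDM (MelJuSo) and DMEM (U87).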

[4] = Drug uptake in human K562 cells at 1 uM by flow cytometry relative to aclarubicin; type: ADME, cell-based; settings: k562, 1 µM
Summary of the method: (§1)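 K562 cells in RPMI-1640 with 8% FCS were exposed to 1 μM drug for 2 h. They were then washed, collected and fixed with paraformaldehyde. The intrinsic anthracycline fluorescence was read by flow cytometry with a 561 nm laser and a 610/20 nm detector.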

[5] = target: DNA topoisomerase 2-alpha (Homo sapiens) (UniProt P11388); experiment: Induction of relocalization of GFP-tagged Topo2a (unknown origin) expressed in human MEL-JUSO cells at 10 uM incubated for 15 mins; type: cell-based
Chain of DNA topoisomerase 2-alpha (Homo sapiens) (P11388 whole entry): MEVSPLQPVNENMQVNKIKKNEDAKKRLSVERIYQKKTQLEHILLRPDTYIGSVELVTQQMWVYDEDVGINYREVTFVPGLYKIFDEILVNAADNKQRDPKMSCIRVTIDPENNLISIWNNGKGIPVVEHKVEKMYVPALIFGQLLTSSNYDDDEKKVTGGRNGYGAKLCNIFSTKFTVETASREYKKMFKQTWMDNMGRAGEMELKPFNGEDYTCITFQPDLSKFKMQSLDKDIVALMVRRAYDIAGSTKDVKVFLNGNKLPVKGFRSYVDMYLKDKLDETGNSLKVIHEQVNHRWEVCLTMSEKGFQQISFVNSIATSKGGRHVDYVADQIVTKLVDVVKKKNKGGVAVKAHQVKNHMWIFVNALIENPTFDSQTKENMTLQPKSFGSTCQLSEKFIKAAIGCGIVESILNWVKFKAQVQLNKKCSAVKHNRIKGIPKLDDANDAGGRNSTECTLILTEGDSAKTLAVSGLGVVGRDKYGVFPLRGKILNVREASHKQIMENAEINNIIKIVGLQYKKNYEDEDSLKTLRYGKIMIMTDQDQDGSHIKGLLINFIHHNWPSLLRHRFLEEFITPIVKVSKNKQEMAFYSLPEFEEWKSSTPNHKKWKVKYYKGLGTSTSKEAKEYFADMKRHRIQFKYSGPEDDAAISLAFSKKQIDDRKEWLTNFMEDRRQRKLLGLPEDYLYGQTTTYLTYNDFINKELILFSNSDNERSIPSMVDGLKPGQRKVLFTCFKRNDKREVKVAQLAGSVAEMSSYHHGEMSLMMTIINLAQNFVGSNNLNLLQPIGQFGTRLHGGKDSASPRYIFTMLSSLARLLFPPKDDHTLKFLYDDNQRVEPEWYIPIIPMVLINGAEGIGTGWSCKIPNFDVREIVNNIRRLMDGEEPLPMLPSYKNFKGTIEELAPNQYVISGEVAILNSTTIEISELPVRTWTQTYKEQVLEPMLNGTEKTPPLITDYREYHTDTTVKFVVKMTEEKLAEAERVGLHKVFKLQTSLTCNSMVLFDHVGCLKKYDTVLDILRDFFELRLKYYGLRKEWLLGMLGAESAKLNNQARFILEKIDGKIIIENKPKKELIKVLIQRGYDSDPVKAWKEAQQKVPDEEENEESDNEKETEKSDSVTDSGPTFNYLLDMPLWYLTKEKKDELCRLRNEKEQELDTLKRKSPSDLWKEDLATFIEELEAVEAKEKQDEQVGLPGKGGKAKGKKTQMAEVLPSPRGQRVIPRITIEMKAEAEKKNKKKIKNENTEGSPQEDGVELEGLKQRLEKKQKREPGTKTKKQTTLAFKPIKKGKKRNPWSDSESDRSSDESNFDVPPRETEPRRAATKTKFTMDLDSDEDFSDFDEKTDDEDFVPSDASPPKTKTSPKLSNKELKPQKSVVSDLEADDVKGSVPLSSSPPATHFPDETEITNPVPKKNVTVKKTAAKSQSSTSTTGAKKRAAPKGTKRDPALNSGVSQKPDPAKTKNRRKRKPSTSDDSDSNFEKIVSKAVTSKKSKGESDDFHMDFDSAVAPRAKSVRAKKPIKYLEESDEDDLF
Summary of the method: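 MelJuSo cells were transiently transfected with a TopoIIα-GFP construct and imaged live by confocal microscopy. Relocalization of TopoIIα was expressed as a fractional distance.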

MEL-JUSO [6] = experiment: Cytotoxicity in human MEL-JUSO cells assessed as reduction in cell viability incubated for 2 hrs by Cell-titer-blue assay; type: functional, cell-based
Summary of the method: (§2)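 The drugs were then removed and the cells grown a further 72 h before a CellTiter-Blue viability read. Survival was normalized to the untreated control and background-corrected, with mean ± SD from three experiments. Culture was at 37 °C in 5% CO2.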

HCT-116 = experiment: Cytotoxicity in human HCT-116 cells assessed as reduction in cell viability incubated for 2 hrs by Cell-titer-blue assay; type: functional, cell-based; settings: HCT-116, 2 h; summary of the method: as §2
PC-3 = experiment: Cytotoxicity in human PC-3 cells assessed as reduction in cell viability incubated for 2 hrs by Cell-titer-blue assay; type: functional, cell-based; settings: PC-3, 2 h; summary of the method: as §2
DU-145 = experiment: Cytotoxicity in human DU-145 cells assessed as reduction in cell viability incubated for 2 hrs by Cell-titer-blue assay; type: functional, cell-based; settings: DU-145, 2 h; summary of the method: as §2
U-87 MG = experiment: Cytotoxicity in human U87 cells assessed as reduction in cell viability incubated for 2 hrs by Cell-titer-blue assay; type: functional, cell-based, U-87MG ATCC; summary of the method: as §2
[7] = Drug uptake in human K562 cells at 1 uM by flow cytometry relative to doxorubicin; type: ADME, cell-based; settings: k562, 1 µM; summary of the method: as §1

SMILES	Activity (DNA [1])	Activity (DNA [2])	Activity (MEL-JUSO [3])	pIC50 (K562)	Drug uptake [4]	Activity ([5]; filed as modulator)	pIC50 (MEL-JUSO [6])	pIC50 (HCT-116)	pIC50 (PC-3)	pIC50 (DU-145)	pIC50 (U-87 MG)	Drug uptake [7]	Activity [5]	fold change (FC) [7]
CC[C@@]1(O)C[C@H](O[C@H]2C[C@H](N)[C@H](O[C@H]3C[C@H](O)[C@H](O[C@H]4CCC(=O)[C@H](C)O4)[C@H](C)O3)[C@H](C)O2)c2c(cc3c(c2O)C(=O)c2c(O)cccc2C3=O)[C@H]1C(=O)OC	inactive	inactive	inactive	5.52	Active	Active	–	–	–	–	–	–	–	–
COc1cccc2c1C(=O)c1c(O)c3c(c(O)c1C2=O)C[C@@](O)(C(=O)CO)C[C@@H]3O[C@H]1C[C@H](N)[C@H](O)[C@H](C)O1 [DOXORUBICIN]	Active	Active	Active	6.44	–	Active	6.63	6.24	5.94	6.27	6.42	–	–	–
CC[C@@]1(O)C[C@H](O[C@H]2C[C@H](N(C)C)[C@H](O[C@H]3C[C@H](O)[C@H](O[C@H]4CCC(=O)[C@H](C)O4)[C@H](C)O3)[C@H](C)O2)c2c(cc3c(c2O)C(=O)c2c(O)cccc2C3=O)[C@H]1C(=O)OC [ACLARUBICIN]	inactive	inactive	Active	7.12	–	Active	7.32	7.40	7.00	6.89	6.86	–	–	–
COc1cccc2c1C(=O)c1c(O)c3c(c(O)c1C2=O)C[C@@](O)(C(=O)CO)C[C@@H]3O[C@H]1C[C@H](N(C)C)[C@H](O[C@H]2C[C@H](O)[C@H](O)[C@H](C)O2)[C@H](C)O1	inactive	inactive	Active	5.62	–	Active	5.80	5.86	5.49	5.49	6.22	Not Active	–	–
CC[C@@]1(O)C[C@H](O[C@H]2C[C@H](N)[C@H](O)[C@H](C)O2)c2c(cc3c(c2O)C(=O)c2c(O)cccc2C3=O)[C@H]1C(=O)OC	inactive	inactive	inactive	–	Not Active	Active	–	–	–	–	–	–	–	–
COc1cccc2c1C(=O)c1c(O)c3c(c(O)c1C2=O)C[C@@](O)(C(=O)CO)C[C@@H]3O[C@H]1C[C@H](N)[C@H](O[C@H]2C[C@H](O)[C@H](O)[C@H](C)O2)[C@H](C)O1	inactive	inactive	inactive	–	–	–	–	–	–	–	–	Not Active	inactive	–
CC[C@@]1(O)C[C@H](O[C@H]2C[C@H](N(C)C)[C@H](O[C@H]3C[C@H](O)[C@H](O)[C@H](C)O3)[C@H](C)O2)c2c(cc3c(c2O)C(=O)c2c(O)cccc2C3=O)[C@H]1C(=O)OC	inactive	inactive	Active	6.68	Active	Active	6.37	6.58	6.42	6.29	6.35	–	–	–
COc1cccc2c1C(=O)c1c(O)c3c(c(O)c1C2=O)C[C@@](O)(C(=O)CO)C[C@@H]3O[C@H]1C[C@H](N)[C@H](O[C@H]2C[C@H](O)[C@H](O[C@H]3CCC(=O)[C@H](C)O3)[C@H](C)O2)[C@H](C)O1	Active	Active	inactive	5.85	–	Active	5.74	5.73	5.81	5.86	5.66	Not Active	–	–
COc1cccc2c1C(=O)c1c(O)c3c(c(O)c1C2=O)C[C@@](O)(C(=O)CO)C[C@@H]3O[C@H]1C[C@H](N(C)C)[C@H](O[C@H]2C[C@H](O)[C@H](O[C@H]3CCC(=O)[C@H](C)O3)[C@H](C)O2)[C@H](C)O1	inactive	inactive	Active	7.59	–	Active	8.15	8.10	7.47	7.77	7.48	–	–	4
